Most compounds without a hit are left out; they make up all but 0.63% or so of the library.
GSK3B inh: human GSK3beta kinase inhibition. P49841. GST-GSK3beta kinase, ADP-Glo luminescence, 60 min; active compounds read low. activity score (negative = inhibition), % at 10 µM. hit rate 0.038% among 300,000;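 active means more than half of replicate wells score below -50%, meaning over 50% inhibition versus plate controls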;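 further: 0% = median DMSO wells and -100% = median GW8510 positive control wells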
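Assay system: GST-fused GSK3beta enzyme, cell-free / Medium: Tris pH 7.5 buffer with MgCl2, DTT, BSA, heparin / Also added: peptide substrate plus 25 µM ATP (final) / Compound: 10 µM single point / Timing: kinase reaction with compound 60 min at room temperature / Detection: ADP-Glo luminescence / Benchmarks: DMSO neutral wells and GW8510 at 20 µM as positive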
MT1-MMP act inh: MT1-MMP (human) activation inhibition; P50281; hit rate 0.061% among 360,000; HT1080 RFP-PRO-GFP cells, GFP/RFP ratio fluorescence, overnight; percent of plate control window, DMSO zero; GFP/RFP ratio change, % at 20 µM; AID 651647;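 active means GFP/RFP ratio change of at least 30% with cell ATP level not reduced by more than half and red fluorescence within 50% of control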
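Material – HT1080 RFP-PRO-GFP cells · Control set – DMSO wells and RFP-L50D-GFP cells · Incubation – overnight cell settling, then overnight compound exposure, 37 °C, 5% CO2 · Compound dosing – single-point 20 µM compound, 1% DMSO · Read-out – GFP/RFP fluorescence ratio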
STK33 inh: human STK33 kinase inhibition. purified STK33, MBP phosphorylation, ADP-Glo luminescence. inhibition, % at 10 µM. hit rate 0.073% among 320,000. Q9BYT3;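 active means inhibition at or above 25%, using the most active replicate where run in duplicate; inactive means inhibition below 25%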
Pemphigus Ab inh: blocks pemphigus antibody binding to human desmoglein-3; DSG3-coupled beads, scFv-anti-DSG3-GFP binding, flow cytometry; active compounds read low; hit rate 0.48% among 310,000; binding (percent of control), % at 10 µM; P32926;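 active means binding more than 3 SD below its plate's average and above zero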;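 further: hits lower antibody fragment binding to DSG3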
GSK3 alpha inh: blocks human GSK-3 alpha kinase. ADP-Glo luminescence, 60 min. hit rate 0.1% among 320,000. inhibition, % at 10 µM. P49840;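 active means more than half of replicates show inhibition above 20%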;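 further: GST-tagged GSK-3 alpha with peptide substrate and 25 µM ATP; 0% = DMSO neutral wells and 100% = GW8510 positive control wells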
Target sequence (P49840 whole entry, looked up): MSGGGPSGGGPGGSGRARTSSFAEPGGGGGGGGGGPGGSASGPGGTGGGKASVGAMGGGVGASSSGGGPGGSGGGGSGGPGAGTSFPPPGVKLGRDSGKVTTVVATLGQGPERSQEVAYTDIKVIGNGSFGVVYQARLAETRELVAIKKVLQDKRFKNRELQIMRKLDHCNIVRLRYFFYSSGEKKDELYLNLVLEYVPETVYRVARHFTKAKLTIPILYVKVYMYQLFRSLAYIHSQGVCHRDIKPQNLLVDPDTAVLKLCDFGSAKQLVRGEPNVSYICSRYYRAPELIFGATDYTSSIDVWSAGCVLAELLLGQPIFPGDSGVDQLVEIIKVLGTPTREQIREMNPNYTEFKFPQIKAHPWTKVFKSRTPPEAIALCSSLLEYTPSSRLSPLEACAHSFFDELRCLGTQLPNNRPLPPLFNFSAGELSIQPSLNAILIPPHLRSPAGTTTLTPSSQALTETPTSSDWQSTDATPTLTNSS
* = called active by the depositor; . = no result shown; ! = repeats disagree.

SMILES | GSK3B inh | MT1-MMP act inh | STK33 inh | Pemphigus Ab inh | GSK3 alpha inh
CCN1CCN(Cc2c(O)ccc3c2O/C(=C\C=C\c2ccccc2)C3=O)CC1 | -1 | -41 | -2 | 114 | -1
Cc1[nH]n(-c2ccccc2)c(=O)c1N=Nc1cccc(C(=O)O)c1 | 2 | 1 | 0 | 92 | 1
CCOc1ccc(/C=N/NC(=O)c2cc(-c3ccco3)nc3ccccc23)cc1 | 1 | -3 | 1 | 117 | 0
Cn1cnc(C(=O)NCc2ccccc2)c1C(=O)NCc1ccccc1 | . | -3 | -1 | 70* | 11
O=C1[C@H]2[C@@H](c3ccc(F)cc3)N3C(=O)N(c4cccc(Br)c4)C(=O)[C@@]3(Cc3ccc(Cl)cc3)[C@H]2C(=O)N1C1CCCCC1 | 0 | -6 | 0 | -6.5* | -1
Cc1cc(C)c(C)c(S(=O)(=O)N2CCN(CC(=O)Nc3ccc([N+](=O)[O-])cc3)CC2)c1C | 3 | 3 | 0 | 60* | 4
C=CCNc1nc(-c2cccc(OC)c2O)nc2ccccc12 | 3 | -5 | -1 | 92* | 0
Cc1cccc(C(=O)Nc2ccc(S(=O)(=O)Nc3nc(C)cc(C)n3)cc2)c1 | 4 | -2 | -1 | 14* | -2
O=c1c2ccccc2sn1-c1ccc(F)cc1 | . | -5 | 0 | 42* | -2
CC(=O)Oc1ccc2occ(C(=O)c3cccs3)c2c1 | -17 | -2 | 0 | 101 | 43
CC1=NN2C(=N)/C(=C\c3cc(C)n(-c4ccccc4)c3C)C(=O)N=C2S1 | 2 | 0 | -1 | 102 | 3
Cc1ccccc1NC(=O)Cc1nc(COC(=O)c2cccc([N+](=O)[O-])c2)cs1 | 0 | 4 | -2 | 78* | 0
COc1ccc(/C=C/C(=O)NC(=S)Nc2cc3oc4ccccc4c3cc2OC)cc1 | -5 | 1 | -3 | 90 | 0
CCC(=O)N[C@@H]1C=C[C@@H](CC(=O)NCc2ccccc2F)O[C@@H]1CO | . | -2 | . | . | .
CC(C)n1c(SCC(=O)Nc2nc3ccccc3s2)nc2c1c(=O)n(C)c(=O)n2C | -1 | 23 | 1 | 87* | -1
CC(C)(C)c1ccc(C(=O)N2[C@H](COCc3ccccc3)C=CS2(=O)=O)cc1 | . | 2 | . | . | .
CC(C)NC(=O)C1(C)Cc2c(-c3ccc(N(C)C)cc3)ccnc2O1 (stereo unspecified) | . | 2 | . | . | .
S=C(Nc1ccccc1)Nc1ccc2cn[nH]c2c1 | -16 | -10 | 41* | 104 | 27
c1ccc(CN2CCC3CC2c2c3cccc2N2CCOCC2)cc1 (stereo unspecified) | . | 6 | . | . | .
O=C(COC(=O)/C=C/c1cccc(F)c1)Nc1ncccn1 | -4 | 0 | 0 | 83* | -3
COc1cc(/C=N/NC(=O)c2nnn(-c3nonc3N)c2-c2cccs2)ccc1O | 1 | -1 | 4 | 94 | 75*
COc1ccc(/C=C/c2nc3ccccc3n2C)cc1 | -38 | 1 | 50* | 96 | 45
COc1ccc(CCNC(=O)CSc2nc3[nH]ncc3c(=O)n2-c2ccccc2OC)cc1OC | 6 | 2 | 2 | 102 | 75*
COc1ccnc(N2CCN(c3ccc(Cl)cc3)CC2)c1C#N | -2 | 3 | 2 | 100 | 6
CC1(C)Cc2cccc(C(=O)Nc3ccncc3)c2O1 | 1 | -3 | 10 | 111 | 73*
SMILES | GSK3B inh | MT1-MMP act inh | STK33 inh | Pemphigus Ab inh | GSK3 alpha inh
COc1cccc(CNC(=O)[C@@H]2CCCN2C(=O)[C@H]2CCCCN2C(=O)OC(C)(C)C)c1 | . | 1 | . | . | .
COc1ccc(Cc2c(-c3ccc(C)cc3)nc3ccc(Cl)cn23)c(C)c1 | . | -6 | . | . | .
O=C(O)C(CO)N=Cc1c(O)c2ccccc2oc1=O (stereo unspecified) | -1 | -9 | 1 | 105 | -1
Cc1ccc(C)n1Cc1ccc(C(=O)O)cc1 | . | -1 | -2 | 68* | -1
COc1ccc(NC(=O)CCS(=O)(=O)c2ccc3nc(C)sc3c2)cc1OC | 1 | -1 | 0 | 105 | -1
CC(C)NC(=O)C1(C)CCN1Cc1ccc(Cl)cc1 (stereo unspecified) | . | 4 | . | . | .
COc1ccc(-c2csc3ncnc(N4CCN(S(=O)(=O)c5ccc(C)cc5)CC4)c23)cc1 | -4 | -11 | 0 | 69* | -2

Source: PubChem BioAssay
